In ChEMBL document CHEMBL4033661, “Small molecules inhibit STAT3 activation, autophagy, and cancer cell anchorage-independent growth” (Bioorg Med Chem, 2017) one finds IC50, inhibition and Activity data, which are given here for seven compounds.

Molecules are shown by their SMILES. Activity calls are given as the source filed them. The calls are words filed in the database; no cut-off is given here.

The subject of assay [1] is MDA-MB-231. Briefly: Cytotoxicity against human MDA-MB-231 cells assessed as cell growth inhibition after 3 days by MTT assay. The assay is classed as functional, cell-based. The following applies: MDA-MB-231, 72 h. Put shortly:
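MDA-MB-231 cells (10^4/well) in DMEM with 10% FBS at 37 °C, 5% CO2 were plated overnight, then exposed to compounds at the indicated concentrations or 1% DMSO control for 3 d. MTT (5 mg/mL stock) was added for 2 h. Absorbance was read at 570 nm with a 630 nm reference. Values are mean ± SD, n = 3.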
On the technique in general: Tetrazolium dyes change colour on reduction, which living cells bring about.

Assay [2] concerns the target Tyrosine-protein kinase Lyn (Homo sapiens, UniProt P07948). Nature of the assay: Inhibition of LYN B (unknown origin).
The target of assay [3] is Signal transducer and activator of transcription 3 (Homo sapiens) (UniProt P40763). Briefly: Inhibition of STAT3 phosphorylation at Tyr705 in human MDA-MB-231 cells at 5 uM measured at 4 hrs by Western blot method. The class given is cell-based.
Chain of Signal transducer and activator of transcription 3 (Homo sapiens) (P40763 whole entry): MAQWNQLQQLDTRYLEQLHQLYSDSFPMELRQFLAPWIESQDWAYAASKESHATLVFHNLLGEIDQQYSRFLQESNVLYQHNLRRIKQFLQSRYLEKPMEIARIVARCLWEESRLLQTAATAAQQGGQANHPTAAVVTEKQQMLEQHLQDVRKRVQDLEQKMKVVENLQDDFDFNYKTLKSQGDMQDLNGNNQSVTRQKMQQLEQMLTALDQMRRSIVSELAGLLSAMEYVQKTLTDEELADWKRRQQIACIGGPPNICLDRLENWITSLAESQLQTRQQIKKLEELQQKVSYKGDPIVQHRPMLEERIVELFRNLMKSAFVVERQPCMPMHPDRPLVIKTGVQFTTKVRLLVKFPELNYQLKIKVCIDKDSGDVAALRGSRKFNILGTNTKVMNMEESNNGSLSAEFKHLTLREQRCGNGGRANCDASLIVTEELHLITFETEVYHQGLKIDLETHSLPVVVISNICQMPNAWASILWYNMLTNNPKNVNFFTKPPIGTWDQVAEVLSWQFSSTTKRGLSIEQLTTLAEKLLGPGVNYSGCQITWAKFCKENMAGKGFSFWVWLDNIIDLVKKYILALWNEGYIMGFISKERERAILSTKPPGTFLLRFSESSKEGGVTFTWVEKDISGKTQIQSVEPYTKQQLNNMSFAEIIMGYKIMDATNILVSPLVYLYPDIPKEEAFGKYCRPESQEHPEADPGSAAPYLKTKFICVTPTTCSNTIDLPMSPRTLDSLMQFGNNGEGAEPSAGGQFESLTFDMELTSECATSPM
For assay [4], the target named is T1, Maternal embryonic leucine zipper kinase (Homo sapiens, UniProt Q14680). Nature of the assay: Inhibition of MELK in human MDA-MB-468 cells assessed as decrease in cyclin A2 level at 5 uM measured over 48 hrs by Western blot method. The class given is cell-based. Put shortly: (§1)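 Cells were treated at 5 µM over 48 h. Total lysates were made in RIPA with protease/phosphatase inhibitors, 30 µg protein was run on 10% SDS-PAGE and moved to nitrocellulose. Primary antibodies were applied overnight at 4 °C, then IRDye 800 anti-mouse or Alexa Fluor 680 anti-rabbit secondaries for 1 h at RT, with infrared imaging. Actin served as loading control. Band changes are given as percent of control, mean ± SD, n = 2.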
Target sequence in this assay (Q14680 whole entry, looked up): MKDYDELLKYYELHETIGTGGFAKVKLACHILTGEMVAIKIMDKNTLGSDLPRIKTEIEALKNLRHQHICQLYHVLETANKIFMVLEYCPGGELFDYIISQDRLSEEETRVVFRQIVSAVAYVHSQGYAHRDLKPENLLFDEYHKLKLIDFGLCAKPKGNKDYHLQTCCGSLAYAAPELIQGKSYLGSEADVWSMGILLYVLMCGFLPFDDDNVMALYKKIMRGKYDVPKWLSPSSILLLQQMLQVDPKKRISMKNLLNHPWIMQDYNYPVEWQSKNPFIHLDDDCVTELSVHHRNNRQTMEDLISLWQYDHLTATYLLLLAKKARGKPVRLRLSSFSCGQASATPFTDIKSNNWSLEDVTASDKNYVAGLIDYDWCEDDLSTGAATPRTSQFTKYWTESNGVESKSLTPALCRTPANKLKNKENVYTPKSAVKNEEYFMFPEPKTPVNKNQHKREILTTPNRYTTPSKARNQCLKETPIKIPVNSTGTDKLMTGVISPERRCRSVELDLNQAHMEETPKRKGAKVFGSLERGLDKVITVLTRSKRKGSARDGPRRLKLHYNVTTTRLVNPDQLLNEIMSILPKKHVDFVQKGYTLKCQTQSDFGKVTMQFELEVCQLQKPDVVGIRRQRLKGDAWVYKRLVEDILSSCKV

Assay [5] has as its target Tyrosine-protein kinase Blk (Homo sapiens, UniProt P51451). Nature of the assay: Inhibition of BLK (unknown origin).
Assay [6] has as its target Signal transducer and activator of transcription 3 (Homo sapiens) (UniProt P40763). Briefly: Inhibition of STAT3 phosphorylation in human MDA-MB-231 cells assessed as downregulation of Bcl-XL level at 5 uM up to 48 hrs by Western blot method. The assay is classed as cell-based. Put shortly:
as §1
For orientation: Immunoblotting shows a protein as a band on a membrane.

A further assay has as its system MDA-MB-468. Nature of the assay: Effect on p53 levels in human MDA-MB-468 cells at 5 uM up to 48 hrs by Western blot method. The assay is classed as functional, cell-based. The procedure, abridged:
as §1

The target in assay [7] is T1, Maternal embryonic leucine zipper kinase. Briefly: Inhibition of MELK in human MDA-MB-231 cells assessed as decrease in cyclin A2 level at 5 uM measured over 48 hrs by Western blot method. The assay is classed as cell-based. The procedure, abridged: as §1
Target sequence in this assay (Q14680 whole entry, looked up): as above
Assay [8] deals with Tyrosine-protein kinase CSK (Homo sapiens, UniProt P41240). Briefly: Inhibition of CSK (unknown origin).
Assay [9] addresses Receptor tyrosine-protein kinase erbB-4 (Homo sapiens, UniProt Q15303). Briefly: Inhibition of ERBB4/HER4 (unknown origin).
The subject of assay [10] is MDA-MB-231. Briefly: Cytotoxicity against human MDA-MB-231 cells assessed as inhibition of anchorage-independent colony formation on soft agar after 10 days by crystal violet staining based assay. Particulars: MDA-MB-231, 240 h. The assay is classed as functional, cell-based. The procedure, abridged: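 Base layer 0.5% agar, top layer 0.3% agar containing the cells, both in DMEM with 10% FBS. Feeding medium held compound at the indicated concentrations or 1% DMSO and was changed twice weekly for 10 d at 37 °C, 5% CO2. Colonies were stained with 0.005% crystal violet and counted under a dissecting microscope. Values are mean ± SE of six fields from two independent samples.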

Assay [11] concerns the target Tyrosine-protein kinase JAK1 (Homo sapiens) (UniProt P23458). Nature of the assay: Inhibition of JAK1 (unknown origin) at 20 uM.
Assay [12] has as its target T1, Maternal embryonic leucine zipper kinase. Nature of the assay: Inhibition of MELK in human MDA-MB-468 cells assessed as decrease in p53 phosphorylation at Ser15 residue at 5 uM by Western blot method. The assay is classed as cell-based. Particulars: TDE = time-dependent effect. The procedure, abridged:
as §1
Target sequence in this assay (Q14680 whole entry, looked up): as above

Assay [13] deals with Signal transducer and activator of transcription 3 (Homo sapiens) (UniProt P40763). Briefly: Inhibition of STAT3 in human MDA-MB-231 cells assessed as decrease in autophagic flux by measuring accumulation of LC3B-2 level at 5 uM after 4 hrs in presence of bafilomycin A by Western blot method. The assay is classed as cell-based. The procedure, abridged:
(§2)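 Cells were exposed for 4 h to 5 µM compound, DMSO vehicle, or 1% O2 as hypoxic autophagy control. Bafilomycin A1 (100 nM) was added 4 h before harvest. Lysis was in NP40 buffer with protease/phosphatase inhibitors, then 16,300g spin for 15 min at 4 °C, SDS-PAGE and PVDF transfer. Blots were probed overnight at 4 °C with anti-LC3B (1:3000), then HRP secondary (1:10,000) for 2 h, with ECL detection of LC3B-I and LC3B-II.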

Assay [14] addresses Fibroblast growth factor receptor 1 (Homo sapiens, UniProt P11362). Nature of the assay: Inhibition of FGFR1 (unknown origin).
Assay [15] has as its target Signal transducer and activator of transcription 3 (Homo sapiens) (UniProt P40763). Nature of the assay: Inhibition of STAT3 phosphorylation in human MDA-MB-468 cells assessed as down regulation of Bcl-XL level at 5 uM up to 48 hrs by Western blot method. The assay is classed as cell-based. Put shortly:
as §1

The target is the same in assay [16]. Briefly: Inhibition of STAT3 at Tyr705 in human MDA-MB-231 cells at 5 uM after 8 hrs by Western blot method. The assay is classed as cell-based.
The target is the same in assay [17]. Nature of the assay: Inhibition of STAT3 in human MDA-MB-468 cells assessed as decrease in autophagic flux by measuring accumulation of LC3B-2 level at 5 uM after 4 hrs in presence of bafilomycin A by Western blot method. The assay is classed as cell-based. The procedure, abridged: as §2
In assay [18] the target is RAC-alpha serine/threonine-protein kinase (Homo sapiens) (UniProt P31749). Briefly: Inhibition of Akt phosphorylation in human MDA-MB-468 cells by Western blot method. The class given is cell-based.
Chain of RAC-alpha serine/threonine-protein kinase (Homo sapiens) (P31749 whole entry): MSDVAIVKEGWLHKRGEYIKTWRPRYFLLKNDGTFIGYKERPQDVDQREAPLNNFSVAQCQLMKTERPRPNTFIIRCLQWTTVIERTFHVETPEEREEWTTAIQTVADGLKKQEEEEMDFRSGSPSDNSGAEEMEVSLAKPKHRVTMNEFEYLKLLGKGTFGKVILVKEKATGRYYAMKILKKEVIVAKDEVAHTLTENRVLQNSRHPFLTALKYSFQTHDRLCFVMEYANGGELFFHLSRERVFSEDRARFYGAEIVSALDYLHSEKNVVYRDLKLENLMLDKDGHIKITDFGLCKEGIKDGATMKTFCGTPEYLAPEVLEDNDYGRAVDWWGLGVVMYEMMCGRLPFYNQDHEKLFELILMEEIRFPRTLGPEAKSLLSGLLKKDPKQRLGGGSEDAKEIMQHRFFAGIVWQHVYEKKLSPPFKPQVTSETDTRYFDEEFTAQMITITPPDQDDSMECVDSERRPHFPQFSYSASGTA
The target in assay [19] is T1, Maternal embryonic leucine zipper kinase. Briefly: Inhibition of MELK in human MDA-MB-468 cells assessed as upregulation of p53-dependent p21WAF1/CIP1 expression at 5 uM by Western blot method. The assay is classed as cell-based. Particulars: TDE = time-dependent effect. Put shortly:
as §1
Target sequence in this assay (Q14680 whole entry, looked up): as the sequence (Q14680 whole entry, looked up) above

Assay [20] has the same target. Nature of the assay: Inhibition of MELK (unknown origin).
Target sequence in this assay (Q14680 whole entry): as the sequence (Q14680 whole entry, looked up) above
Assay [21] has as its target Tyrosine-protein kinase JAK2 (Homo sapiens) (UniProt O60674). Briefly: Inhibition of JAK2 (unknown origin) at 20 uM.
In assay [22] the target is Calcium/calmodulin-dependent protein kinase type 1 (Homo sapiens, UniProt Q14012). Nature of the assay: Inhibition of CaMK1alpha (unknown origin).
Assay [23] has as its target Megakaryocyte-associated tyrosine-protein kinase (Homo sapiens, UniProt P42679). Briefly: Inhibition of CTK/MATK (unknown origin).
Assay [24] deals with T1, Maternal embryonic leucine zipper kinase. Nature of the assay: Inhibition of MELK (unknown origin) at 20 uM relative to control.
Target sequence in this assay (Q14680 whole entry, looked up): as above
Assay [25] concerns the target Signal transducer and activator of transcription 3 (Homo sapiens) (UniProt P40763). Nature of the assay: Inhibition of STAT3 phosphorylation in human MDA-MB-231 cells assessed as downregulation of survivin level at 5 uM up to 48 hrs by Western blot method. The class given is cell-based. The procedure, abridged:
as §1

Assay [26] has as its target Calcium/calmodulin-dependent protein kinase type II subunit gamma (Homo sapiens, UniProt Q13555). Briefly: Inhibition of CaMK2gamma (unknown origin).
Assay [27] deals with Signal transducer and activator of transcription 3 (Homo sapiens) (UniProt P40763). Briefly: Inhibition of STAT3 phosphorylation at Tyr705 in human MDA-MB-468 cells at 5 uM measured at 4 hrs by Western blot method. The class given is cell-based.
For assay [28], the target named is T1, Maternal embryonic leucine zipper kinase. Briefly: Inhibition of MELK in human MDA-MB-231 cells assessed as upregulation of p53-dependent p21WAF1/CIP1 expression at 5 uM by Western blot method. The assay is classed as cell-based. The following applies: TDE = time-dependent effect. Put shortly: as §1
Target sequence in this assay (Q14680 whole entry, looked up): as above
The target in a further assay is Angiopoietin-1 receptor (Homo sapiens, UniProt Q02763). Nature of the assay: Inhibition of TIE2/TEK (unknown origin).
The target of assay [29] is Tyrosine-protein kinase Fer (Homo sapiens, UniProt P16591). Nature of the assay: Inhibition of FER (unknown origin).
In assay [30] the target is Signal transducer and activator of transcription 3 (Homo sapiens) (UniProt P40763). Nature of the assay: Inhibition of STAT3 phosphorylation in human MDA-MB-468 cells assessed as down regulation of survivin level at 5 uM up to 48 hrs by Western blot method. The assay is classed as cell-based. The procedure, abridged:
as §1

Assay [31] addresses Calcium/calmodulin-dependent protein kinase type II subunit delta (Homo sapiens, UniProt Q13557). Briefly: Inhibition of CaMK2delta (unknown origin).
For assay [32], the target named is Tyrosine-protein kinase BTK (Homo sapiens, UniProt Q06187). Briefly: Inhibition of BTK (unknown origin).
The target in another assay is Insulin receptor (Homo sapiens, UniProt P06213). Briefly: Inhibition of IR (unknown origin).
Assay [33] deals with Tyrosine-protein kinase JAK3 (Homo sapiens) (UniProt P52333). Nature of the assay: Inhibition of JAK3 (unknown origin) at 20 uM.
Assay [34] addresses Cytoplasmic tyrosine-protein kinase BMX (Homo sapiens, UniProt P51813). Briefly: Inhibition of BMX/ETK (unknown origin).
For assay [35], the target named is Signal transducer and activator of transcription 3 (Homo sapiens) (UniProt P40763). Nature of the assay: Inhibition of STAT3 at Tyr705 in human MDA-MB-468 cells at 5 uM after 8 hrs by Western blot method. The class given is cell-based.
The target is the same in assay [36]. Briefly: Inhibition of [gamma32P]-ATP labelled DNA binding to STAT3 dimer (unknown origin) at 5 uM after 4 hrs by electrophoretic mobility shift assay. The procedure, abridged:
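STAT3 consensus oligonucleotide was 5'-labeled with [γ-32P]ATP using polynucleotide kinase. Nuclear protein (2 µg) was incubated with probe for 30 min on ice in 10 mM Tris, 50 mM KCl, 1 mM DTT, 50 µM EDTA, 50 ng/µL poly(dI-dC), pH 7.5. Samples were run on a 4% native polyacrylamide gel in Tris-glycine-EDTA, then the gel was dried and autoradiographed.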

Chain of Receptor tyrosine-protein kinase erbB-4 (Q15303 whole entry): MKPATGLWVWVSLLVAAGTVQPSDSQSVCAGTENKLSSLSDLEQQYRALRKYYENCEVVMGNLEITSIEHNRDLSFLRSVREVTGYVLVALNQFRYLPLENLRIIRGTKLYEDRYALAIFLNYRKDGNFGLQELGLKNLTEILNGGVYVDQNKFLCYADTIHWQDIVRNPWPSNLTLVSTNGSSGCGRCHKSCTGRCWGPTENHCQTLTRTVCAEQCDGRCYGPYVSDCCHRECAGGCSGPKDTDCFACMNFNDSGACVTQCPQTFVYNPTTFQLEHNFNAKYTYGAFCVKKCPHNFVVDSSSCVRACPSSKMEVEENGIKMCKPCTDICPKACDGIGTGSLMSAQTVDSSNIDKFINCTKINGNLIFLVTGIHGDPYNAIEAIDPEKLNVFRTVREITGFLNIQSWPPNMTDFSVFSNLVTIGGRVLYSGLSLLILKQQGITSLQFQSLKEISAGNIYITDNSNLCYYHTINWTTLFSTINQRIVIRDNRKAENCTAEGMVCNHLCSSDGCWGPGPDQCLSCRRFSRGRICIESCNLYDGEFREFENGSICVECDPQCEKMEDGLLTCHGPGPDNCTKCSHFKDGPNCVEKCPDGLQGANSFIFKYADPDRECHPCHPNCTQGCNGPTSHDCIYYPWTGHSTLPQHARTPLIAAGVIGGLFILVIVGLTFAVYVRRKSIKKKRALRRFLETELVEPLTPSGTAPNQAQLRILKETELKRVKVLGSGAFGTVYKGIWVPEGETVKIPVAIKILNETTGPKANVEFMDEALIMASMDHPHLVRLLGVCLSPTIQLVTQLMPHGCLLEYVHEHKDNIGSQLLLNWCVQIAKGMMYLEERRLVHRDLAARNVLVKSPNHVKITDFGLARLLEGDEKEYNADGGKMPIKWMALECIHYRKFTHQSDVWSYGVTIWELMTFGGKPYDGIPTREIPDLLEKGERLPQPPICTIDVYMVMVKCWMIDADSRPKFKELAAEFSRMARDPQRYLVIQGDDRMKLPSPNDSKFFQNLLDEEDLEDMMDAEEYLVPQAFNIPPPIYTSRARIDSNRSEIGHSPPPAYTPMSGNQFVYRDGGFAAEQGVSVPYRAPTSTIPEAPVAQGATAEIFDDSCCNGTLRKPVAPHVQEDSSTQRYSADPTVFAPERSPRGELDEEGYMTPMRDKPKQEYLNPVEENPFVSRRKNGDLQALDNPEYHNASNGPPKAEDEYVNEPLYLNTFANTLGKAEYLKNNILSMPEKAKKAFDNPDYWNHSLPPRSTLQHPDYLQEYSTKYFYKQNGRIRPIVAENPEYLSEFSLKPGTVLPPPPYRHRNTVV
Chain of Tyrosine-protein kinase Lyn (P07948 whole entry): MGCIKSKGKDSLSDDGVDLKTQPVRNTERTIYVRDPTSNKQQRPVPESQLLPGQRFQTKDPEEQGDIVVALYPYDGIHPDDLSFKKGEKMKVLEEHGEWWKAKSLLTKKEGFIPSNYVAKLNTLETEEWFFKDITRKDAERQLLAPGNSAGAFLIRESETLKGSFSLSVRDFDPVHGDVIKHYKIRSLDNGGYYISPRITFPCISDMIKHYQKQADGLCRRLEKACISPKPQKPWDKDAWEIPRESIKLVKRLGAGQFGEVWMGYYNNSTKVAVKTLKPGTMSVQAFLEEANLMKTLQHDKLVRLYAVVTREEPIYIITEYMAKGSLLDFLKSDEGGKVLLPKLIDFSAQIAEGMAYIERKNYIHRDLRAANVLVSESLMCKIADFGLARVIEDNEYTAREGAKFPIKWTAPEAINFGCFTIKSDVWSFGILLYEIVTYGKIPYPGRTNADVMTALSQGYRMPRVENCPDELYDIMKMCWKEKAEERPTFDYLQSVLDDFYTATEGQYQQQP
Chain of Calcium/calmodulin-dependent protein kinase type II subunit gamma (Q13555 whole entry): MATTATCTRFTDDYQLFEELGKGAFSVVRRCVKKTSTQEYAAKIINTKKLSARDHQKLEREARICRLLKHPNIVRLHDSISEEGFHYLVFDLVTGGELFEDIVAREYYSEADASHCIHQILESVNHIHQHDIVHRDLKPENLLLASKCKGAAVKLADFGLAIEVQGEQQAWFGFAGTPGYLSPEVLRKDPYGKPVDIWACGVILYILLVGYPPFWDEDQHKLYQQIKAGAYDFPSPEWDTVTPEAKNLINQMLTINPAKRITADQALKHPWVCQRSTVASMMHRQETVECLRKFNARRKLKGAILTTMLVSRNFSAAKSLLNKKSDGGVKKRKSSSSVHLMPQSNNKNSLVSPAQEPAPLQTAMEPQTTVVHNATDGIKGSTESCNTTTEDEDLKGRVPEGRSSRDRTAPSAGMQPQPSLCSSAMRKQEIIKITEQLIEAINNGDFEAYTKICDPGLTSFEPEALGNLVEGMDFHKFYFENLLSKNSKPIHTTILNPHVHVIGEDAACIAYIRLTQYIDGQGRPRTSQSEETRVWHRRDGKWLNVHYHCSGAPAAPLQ
Chain of Calcium/calmodulin-dependent protein kinase type II subunit delta (Q13557 whole entry): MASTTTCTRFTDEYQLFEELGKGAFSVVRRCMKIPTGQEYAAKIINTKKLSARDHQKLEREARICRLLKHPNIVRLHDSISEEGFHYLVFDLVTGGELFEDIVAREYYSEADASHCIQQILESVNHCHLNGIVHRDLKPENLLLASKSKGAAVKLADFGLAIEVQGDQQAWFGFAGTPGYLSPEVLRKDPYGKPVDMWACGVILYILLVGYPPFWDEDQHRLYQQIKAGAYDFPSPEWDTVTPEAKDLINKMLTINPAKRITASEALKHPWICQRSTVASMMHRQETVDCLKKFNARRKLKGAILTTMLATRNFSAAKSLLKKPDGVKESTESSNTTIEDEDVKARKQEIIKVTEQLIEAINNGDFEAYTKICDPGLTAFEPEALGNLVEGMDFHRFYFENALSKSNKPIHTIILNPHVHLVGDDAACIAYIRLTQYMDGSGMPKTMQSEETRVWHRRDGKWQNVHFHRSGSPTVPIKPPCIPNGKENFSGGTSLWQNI

As usually defined, the IC50 is the point on the concentration scale where inhibition reaches its midpoint. For orientation: inhibition means how much of the control response was suppressed. Take `CCN(CC)CCCC(C)Nc1nc(/C=C/c2c(Cl)cc(Cl)cc2Cl)nc2ccc(N)cc12` (stereo not drawn): the IC50 in the assay on MDA-MB-231 [1] was 2 µM; in [2], 10.5 µM; in assay [5], 8.8 µM; in [8] it was above 100 µM; in assay [9], 23.9 µM; in the assay on MDA-MB-231 [10] it was 3 to 7 µM. Besides, the IC50 in [14] was found to be 9 µM; in assay [20] it was 1.4 µM; in [22], 6.9 µM; in [23], 14.7 µM; in assay [26], 9.2 µM; against Angiopoietin-1 receptor, 1.8 µM. The half-maximal inhibitory concentration (IC50) in assay [29] was 42.7 µM; in assay [31] it was 9.1 µM; in [32], 6.7 µM; at Insulin receptor, above 100 µM; in [34], 1.9 µM. The inhibition entry in assay [3], in assay [4], in assay [6], in assay [7], in assay [13] and in [15] was “Active” throughout. Also, the inhibition entry in [17], in assay [25], in assay [27] and in [30] was “Active” in each case. In addition, in the assay on MDA-MB-468, the outcome was inactive. For the same compound, the inhibition result in assay [11], in assay [16], in assay [18], in assay [21], in [33] and in [35] was “inactive” in each case. Besides, the inhibition result in [12] is “Tde”; in assay [19] it was “Tde”; in assay [24], above 98%; in assay [28], “Tde”.

`CCN(CC)CCNc1nc(/C=C/c2ccc(Cl)cc2)nc2cc3ccccc3cc12`: the IC50 with MDA-MB-231 [1] was below 10 µM.

`Nc1ccc2nc(/C=C/c3ccc(C(F)(F)F)cc3)nc(NCCCN3CCOCC3)c2c1` had an IC50 in assay [20] of 3.5 µM.

As to `CCN(CC)CCCC(C)Nc1nc(/C=C/c2ccccc2)nc2cc(Cl)ccc12` (stereo not drawn), the inhibition result in assay [3], in assay [4], in assay [6], in [7], in assay [36] and in [15] was “Active” each time. The inhibition entry in assay [25], in [27] and in assay [30] was “Active” in each case. For the same compound, the inhibition result in [12], in assay [19] and in [28] was “Tde” in each case. The inhibition entry in [16], in assay [18] and in [35] was “inactive” throughout.

With `CC1CCN(c2nc(/C=C/c3ccccc3)nc3ccccc23)CC1`, in the assay with MDA-MB-231 [1], the IC50 is above 10 µM.

In assay [20], `CCN(CC)CCCCNc1nc(/C=C/c2c(Cl)cc(Cl)cc2Cl)nc2ccc(N)cc12` came in with an IC50 of 2.1 µM.

On to `C(=C\c1nc(N2CCCC2)c2ccccc2n1)/c1ccccc1`, for which, in the assay with MDA-MB-231 [1], the IC50 was below 10 µM.
